# Assays:
# Rattus norvegicus [1] = organism: Rattus norvegicus; experiment: The compound was tested for the inhibition of lipid peroxidation in rat liver microsomes induced by [Fe2+] at a concentration of 10E-5 M.; type: functional
# Summary of the method: (§1)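 Liver microsomes from 24 h-fasted Wistar rats (8000g then 105000g pellet, in 0.15 M KCl, protein by Lowry). 1 mL mix: 83.5 mM KCl, 37.2 mM Tris-HCl pH 7.4, 10 μM FeSO4, 2 mg microsomal protein, compound in 0.01 mL DMF. 37 °C for 20 min. TBA-reactive material read at 532 nm after n-BuOH/pyridine extraction. Reported against vehicle control.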
# Rattus norvegicus [2] = organism: Rattus norvegicus; experiment: The compound was tested for the inhibition of lipid peroxidation in rat liver microsomes induced by [Fe3+] at a concentration of 10E-5 M.; type: functional
# Summary of the method: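 Fasted Wistar rat liver microsomes, 2.0 mg protein in 1 mL of 83.5 mM KCl/37.2 mM Tris-HCl pH 7.4. Peroxidation started with 1 mM ADP, 10 μM FeCl3 and 0.02 mM NADPH. Compound added in 0.01 mL DMF. 37 °C for 20 min, stopped on ice. Malondialdehyde measured as TBA-reactive material: 95 °C for 20 min, butanol/pyridine extract, A532. Compared with vehicle control.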
# [3] = Partition ratio obtained from HPLC analysis.; type: ADME
# Rattus norvegicus [4] = organism: Rattus norvegicus; experiment: The compound was tested for the stimulation of lipid peroxidation in rat liver microsomes induced by [Fe2+] at a concentration of 10E-5 M.; type: functional; summary of the method: as §1
SMILES,k' [3],inhibition (Rattus norvegicus [1]),inhibition (Rattus norvegicus [2]),Stimulation (Rattus norvegicus [4])
CCCCCCC(=O)COC1=C(O)C(=O)OC1C(O)CO (centres undefined),0.24,20%,27%,
CCCCCCCCCCCCCCC(=O)COC1=C(O)C(=O)OC1C(O)CO (centres undefined),4.33,33%,65%,
CCCCCCCCCCCCCCCCCCOC1=C(O)C(=O)OC1C(O)CO (centres undefined),17.34,7%,45%,
CCCCCCCCCCCCC(=O)COC1=C(O)C(=O)OC1C(O)CO (centres undefined),2.25,30%,81%,
CCCCCCCCCCCCCCCCOC1=C(O)C(=O)OC1C(O)CO (centres undefined),9.09,21%,74%,
CCCCOC(=O)COC1=C(O)OC(C(O)CO)C1=O (centres undefined),,,10%,
O=C1O[C@H]([C@@H](O)CO)C(O)=C1O [ASCORBIC ACID],< 0.1,,,72%
CCCCCCCCCCCCCCCCCCOC1=C(O)[C@@H](C(O)CO)OC1=O (some centres undefined),1.13,29%,88%,
CCCCCCCCCCOC1=C(OCCCCCCCCCC)C(C(O)CO)OC1=O (centres undefined),,,2%,
O=C1OC(C(O)CO)C(OCc2cccnc2)=C1O (centres undefined),< 0.1,,2%,
CCCCCCCCCCC(=O)COC1=C(O)C(=O)OC1C(O)CO (centres undefined),1.14,44%,88%,
CCCCCCCCCCOC(=O)COC1=C(O)C(=O)OC1C(O)CO (centres undefined),,31%,,
CCCCCCCCCCCCCCCCC(=O)COC1=C(O)C(=O)OC1C(O)CO (centres undefined),8.26,28%,43%,
CC(=O)COC1=C(O)C(C2COC(C)(C)O2)OC1=O (centres undefined),< 0.1,,2%,

# Second part, led by results:
k' [3],SMILES,inhibition (Rattus norvegicus [1]),inhibition (Rattus norvegicus [2]),Stimulation (Rattus norvegicus [4])
0.62,CCCCCCCCOC1=C(O)C(=O)OC1C(O)CO (centres undefined),9%,40%,
2.49,CCCCCCCCCCCCOC1=C(O)C(=O)OC1C(O)CO (centres undefined),34%,88%,
4.78,CCCCCCCCCCCCCCOC1=C(O)C(=O)OC1C(O)CO (centres undefined),30%,81%,
1.27,CCCCCCCCCCOC1=C(O)C(=O)OC1C(O)CO (centres undefined),44%,91%,
0.45,CCCCCCCCCCCCCCCCC(=O)COC1=C(O)OC(C(O)CO)C1=O (centres undefined),,55%,
< 0.2,CCCCCCCCOC1=C(O)OC(C(O)CO)C1=O (centres undefined),,20%,
0.55,CCCCCCCCC(=O)COC1=C(O)C(=O)OC1C(O)CO (centres undefined),33%,64%,
0.63,CCCCCCCCCCCCOC1=C(O)OC(C(O)CO)C1=O (centres undefined),,83%,
